Active and inactive are the calls of the source. The rule behind the calls is not given here.
How the values were obtained:
[1] = Metabolic stability in C57BL/6 mouse liver microsomes assessed as half life; type: ADME, Microsome; conditions: time 2 min
[2] = Metabolic stability in C57BL/6 mouse liver microsomes assessed as parent compound remaining incubated for 120 mins; type: ADME, Microsome; conditions: read-out: Stability
[3] = target: T1, Peroxisome proliferator-activated receptor alpha (Homo sapiens, UniProt Q07869); assay: Agonist activity at human PPARalpha expressed in HEK293 cells by luciferase/beta-galactosidase reporter gene assay; type: cell-based
T1 sequence (Q07869 whole entry): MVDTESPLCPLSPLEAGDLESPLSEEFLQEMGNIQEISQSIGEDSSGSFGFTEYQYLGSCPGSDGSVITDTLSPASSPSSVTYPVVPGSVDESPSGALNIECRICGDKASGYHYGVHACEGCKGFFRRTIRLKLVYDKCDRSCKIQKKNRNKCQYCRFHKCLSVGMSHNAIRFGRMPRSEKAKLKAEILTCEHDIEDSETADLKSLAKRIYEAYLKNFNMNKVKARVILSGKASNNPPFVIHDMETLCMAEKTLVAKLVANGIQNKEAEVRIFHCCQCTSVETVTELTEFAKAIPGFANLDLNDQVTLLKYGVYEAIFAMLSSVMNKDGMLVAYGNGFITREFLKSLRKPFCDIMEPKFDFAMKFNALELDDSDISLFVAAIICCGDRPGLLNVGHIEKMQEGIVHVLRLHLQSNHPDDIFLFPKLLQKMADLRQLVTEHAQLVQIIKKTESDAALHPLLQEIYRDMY
How it was run: (§1)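 HEK293 cells in charcoal-stripped FBS, calcium phosphate co-transfected with GAL4-hPPAR LBD fusion, UAS-luciferase and β-galactosidase. Ligand added 6–8 h post transfection, full dose–response, harvested 14–16 h later. Luciferase normalized to β-galactosidase.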

[4] = target: T2, Peroxisome proliferator-activated receptor gamma (Homo sapiens) (UniProt P37231); assay: Agonist activity at human PPARgamma expressed in HEK293 cells assessed as maximal activity by luciferase/beta-galactosidase reporter gene assay relative to rosiglitazone; type: cell-based; how it was run: as §1
T2 sequence (whole entry): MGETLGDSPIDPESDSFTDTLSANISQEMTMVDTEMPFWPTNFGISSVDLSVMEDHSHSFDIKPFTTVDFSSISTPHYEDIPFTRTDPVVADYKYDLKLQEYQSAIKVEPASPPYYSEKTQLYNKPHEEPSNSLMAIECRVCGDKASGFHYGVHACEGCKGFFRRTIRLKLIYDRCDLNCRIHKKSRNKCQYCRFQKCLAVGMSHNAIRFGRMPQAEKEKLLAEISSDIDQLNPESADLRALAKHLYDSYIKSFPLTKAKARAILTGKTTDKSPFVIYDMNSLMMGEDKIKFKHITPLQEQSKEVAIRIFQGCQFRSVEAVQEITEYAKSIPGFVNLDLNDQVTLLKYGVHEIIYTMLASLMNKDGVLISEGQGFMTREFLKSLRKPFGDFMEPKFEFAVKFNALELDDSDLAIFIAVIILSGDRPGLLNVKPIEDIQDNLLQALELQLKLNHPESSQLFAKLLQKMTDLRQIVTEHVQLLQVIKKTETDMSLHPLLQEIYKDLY

[5] = target: T3, Peroxisome proliferator-activated receptor delta (Homo sapiens) (UniProt Q03181); assay: Stabilization of human PPARdelta LBD assessed as change in melting temperature at 50 uM by thermal shift assay
T3 sequence (whole entry): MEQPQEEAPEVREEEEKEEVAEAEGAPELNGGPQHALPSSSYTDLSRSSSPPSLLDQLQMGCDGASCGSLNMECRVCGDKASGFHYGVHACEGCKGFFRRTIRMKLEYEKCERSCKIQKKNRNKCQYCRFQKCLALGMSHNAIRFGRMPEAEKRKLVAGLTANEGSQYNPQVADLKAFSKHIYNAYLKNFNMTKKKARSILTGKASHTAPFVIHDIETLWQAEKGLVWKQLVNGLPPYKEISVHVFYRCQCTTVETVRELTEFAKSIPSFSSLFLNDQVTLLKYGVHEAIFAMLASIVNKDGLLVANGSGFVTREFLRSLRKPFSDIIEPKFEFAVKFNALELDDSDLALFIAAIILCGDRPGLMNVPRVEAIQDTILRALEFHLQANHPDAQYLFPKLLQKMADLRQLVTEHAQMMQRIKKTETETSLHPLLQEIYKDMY

[6] = target: T4, Peroxisome proliferator-activated receptor alpha (Homo sapiens) (UniProt Q07869); assay: Agonist activity at human PPARalpha transfected in HEK293 cells assessed as relative luciferase unit at 50 uM measured after 16 hrs by luciferase reporter gene assay; type: cell-based; conditions: filed as agonist
T4 sequence (whole entry): T1 sequence (Q07869 whole entry)
How it was run: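 GAL4-hPPAR (α or γ) plus UAS-luciferase and β-galactosidase transiently co-transfected into HEK293 cells, then treated with 50 μM compound for 16 h. RLU = luciferase/β-galactosidase × time, vehicle (DMSO) set to 1. Mean ± SD, N = 3; one-way ANOVA with Holm–Šidák vs vehicle.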

[7] = target: T5, Peroxisome proliferator-activated receptor alpha (Mus musculus) (UniProt P23204); assay: Agonist activity at human PPARalpha in mouse hepatocytes assessed as induction of Pdk4 mRNA expression at 50 uM incubated for 16 hrs by quantitative real-time PCR analysis; type: cell-based; conditions: Hepatocyte, filed as agonist
T5 sequence (whole entry): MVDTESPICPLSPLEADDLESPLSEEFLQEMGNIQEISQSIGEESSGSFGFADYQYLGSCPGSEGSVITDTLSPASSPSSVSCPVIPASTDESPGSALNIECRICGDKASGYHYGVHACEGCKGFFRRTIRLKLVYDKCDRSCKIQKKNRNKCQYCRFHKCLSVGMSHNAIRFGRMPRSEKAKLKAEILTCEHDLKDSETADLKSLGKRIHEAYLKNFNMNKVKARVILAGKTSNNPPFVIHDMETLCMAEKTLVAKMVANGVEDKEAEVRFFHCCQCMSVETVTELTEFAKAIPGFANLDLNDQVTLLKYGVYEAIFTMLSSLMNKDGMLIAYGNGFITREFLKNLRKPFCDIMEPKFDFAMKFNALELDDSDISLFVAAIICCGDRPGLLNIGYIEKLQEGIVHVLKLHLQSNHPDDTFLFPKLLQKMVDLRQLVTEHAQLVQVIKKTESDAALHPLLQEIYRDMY
How it was run: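 Collagenase-perfused mouse primary hepatocytes from WT mice, plated 2 h in attachment medium, overnight in M199 with 5% charcoal-stripped FBS and 1 nM insulin. Treated next day in serum-free M199 with 50 μM compound for 16 h. RNA qPCR (SYBR Green), comparative Ct method.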

Compound	half-life [1]	remaining at 2 h [2]	EC50 [3]	Emax ([4]; filed as agonist)	ΔTm [5]	Activity [6]	Activity [7]	Emax [4]
CCCCCCCCCCCCCCCc1cccc(OC(C)=O)c1C(=O)O	2 min	0%	2400 nM	> 90%	12 °C	Active	Active	
CCCCCC/C=C\CCCCCCCc1cccc(OC(C)(C)C(=O)O)c1	835 min	90%	700 nM	> 90%	6.8 °C	Active	Active	
CCCCCCCCCCCCCCCc1cccc(OC(C)(C)C(=O)O)c1	360 min	79%	500 nM		11.3 °C	Active	Active	30%

Source: ChEMBL document CHEMBL5154715, “Phenolic Lipids Derived from Cashew Nut Shell Liquid to Treat Metabolic Diseases” (J Med Chem, 2022)
